Screens as filed in PubChem BioAssay.
DNMT1 inh = DNMT1 (human) enzyme inhibition; hit rate 0.83% among 360,000; P26358; DNMT1 molecular beacon, Hinp1I cleavage, fluorescence; inhibition (reported as % activation of signal), % at 10 µM; AID 588458; in the data active = inhibition above about 50%
SUMO1 PPI mod = SUMO1-SIM interaction modulation; P63165; SUMO1 binding to a labelled peptide, TR-FRET, 1 h; inhibition, % at 20 µM; hit rate 0.33% among 360,000; in the data active = inhibition above about 37%
Target sequence (P63165 whole entry, looked up): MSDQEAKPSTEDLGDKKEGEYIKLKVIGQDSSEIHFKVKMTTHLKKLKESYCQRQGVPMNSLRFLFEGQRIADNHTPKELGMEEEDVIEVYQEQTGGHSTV
Scp-1 inhibitor = Scp-1 (human) phosphatase inhibition; Q9GZU7; hit rate 0.88% among 340,000; Recombinant Scp1, phosphopeptide, malachite green phosphate absorbance; inhibition, % at 20 µM; AID 493091;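 active = inhibition above about 50% at 20 µM, limit read from the data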;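 note: plate controls were DMSO wells with enzyme for no effect and wells lacking enzyme for full effect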
Target sequence (Q9GZU7 76-261 limits assumed): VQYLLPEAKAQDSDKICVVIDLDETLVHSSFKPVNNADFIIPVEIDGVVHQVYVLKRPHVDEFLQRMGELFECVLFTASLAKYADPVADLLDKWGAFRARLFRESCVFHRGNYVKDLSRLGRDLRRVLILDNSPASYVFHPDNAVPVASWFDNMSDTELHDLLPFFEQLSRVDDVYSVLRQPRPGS
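Test system: SCP-1 phosphatase catalytic domain, residues 76-261; measured by: colorimetric phosphate reagent with accelerator and stabiliser, absorbance at 630 nm; timing: enzyme reaction 45 min at room temperature, colour 5 min, stabilisation 30 min; also added: Phosphorylated 17-residue peptide substrate; compound dosing: one concentration, 20 µM, with 1.0% DMSO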
STEP block = STEP (human) phosphatase inhibition; recombinant STEP, OMFP fluorogenic substrate, fluorescence; P54829; inhibition, % at 20 µM; hit rate 0.25% among 360,000;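 active = inhibition at 20 µM, scaled per plate between control wells, above about 37%, limit read from the data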;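 note: 0% = DMSO with enzyme and substrate and 100% = substrate only without enzyme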
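Assay system: isolated STEP enzyme / Timing: 20 min at room temperature, dark / Doses: 20 µM, 1% DMSO / Technique: fluorescence intensity, excitation 480 nm, emission 540 nm / Reagent: fluorogenic phosphatase substrate OMFP at 25 µM final / Measure: percent inhibition scaled to no-enzyme and uninhibited-enzyme controls, plate-pattern corrected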
NadD block = inhibitors of Staphylococcus aureus NadD; purified NadD enzyme, colorimetric absorbance read-out; hit rate 0.78% among 360,000; inhibition, % at 20 µM; in the data active = inhibition above about 26%
LMPTP inh = blocks human LMPTP phosphatase; inhibition, % at 20 µM; AID 651560; recombinant LMPTP-A, OMFP fluorogenic substrate, fluorescence intensity; P24666; hit rate 0.22% among 360,000;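 active = compounds that cut the enzyme signal by at least half of the control window in the single-dose screen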;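 note: plate controls were DMSO wells with enzyme plus substrate for no effect and substrate without enzyme for full effect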
Target sequence (P24666 whole entry, looked up): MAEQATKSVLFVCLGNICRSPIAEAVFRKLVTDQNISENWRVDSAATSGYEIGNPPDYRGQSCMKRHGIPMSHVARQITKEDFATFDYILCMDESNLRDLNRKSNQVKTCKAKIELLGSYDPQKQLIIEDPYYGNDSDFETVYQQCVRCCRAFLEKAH
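Test system – LMPTP-A enzyme · Amount – LMPTP-A at 0.625 nM final in the reaction · Buffer or medium – Bis-Tris pH 6.0, DTT, detergent · Reagent – OMFP 400 µM · Doses – single 20 µM dose · Schedule – reaction 50 min, room temperature, dark · Detection – fluorescence intensity of OMFP turnover product · Evaluation – percent inhibition versus substrate-only and uninhibited controls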
DNMT1 interf DR = counter-screen for DNMT1 inhibitors: spectral interference, dose response | 200 tested, under 10 active | molecular beacon fluorescence | IC50, µM | AID 602382 | shares compounds with DNMT1 inh
DNMT1 confirm = confirmation of human DNMT1 inhibitors | shares compounds with DNMT1 inh | DNMT1 molecular beacon HinP1I cleavage, fluorescence | inhibition, % at 10 µM | hit rate 8% among 2,300 | AID 602385;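 active = average inhibition of at least 30% in the single-concentration confirmation test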
DNMT1 interf = beacon fluorescence artifact counter-screen; shares compounds with DNMT1 inh; DNMT1 molecular beacon spectral interference counterscreen, fluorescence 485/520; activation (fluorescence interference), % at 10 µM; hit rate 1% among 2,300; AID 602387;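 active = activation of at least 30% at 10 µM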;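 note: DNMT1 catalytic domain with a HinP1I cleavage step and a FAM/dabcyl DNA beacon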
STEP inh conf = STEP (human) phosphatase inhibition, single concentration confirmation. AID 623866. recombinant STEP, OMFP fluorogenic substrate, fluorescence. shares compounds with STEP block. hit rate 32% among 520. inhibition, % at 20 µM;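 note: 0% = enzyme with substrate plus DMSO and 100% = substrate without enzyme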
NadD inh conf = confirmation of Staphylococcus aureus NadD inhibitors; purified S. aureus NadD, colorimetric enzyme assay; inhibition, % at 20 µM; hit rate 13% among 2,000; shares compounds with NadD block; in the data active = inhibition mostly above about 42%, no sharp cut-off; inactive = mostly below about 42%
Starred values were filed as active, the others as inactive; . = no result shown. Sampled rows, rich in hits. Any-hit rate of the full collection: about 2.3%. Unless noted, the rule behind the calls is not given here.

SMILES	DNMT1 inh	SUMO1 PPI mod	Scp-1 inhibitor	STEP block	NadD block	LMPTP inh	DNMT1 confirm	DNMT1 interf	STEP inh conf	others
COCCN1C(=O)N(c2cccc(C)c2)C(=O)C1CC(=O)Nc1ccc(OC)cc1 (configuration not stated)	-8	6	-11	0	4	-1	.	.	.
O=c1[nH]c(C(Cl)Cl)nc2sc3c(c12)CCN(Cc1ccccc1)C3	87*	25	-2	0	32*	77*	18	3	.	NadD inh conf=59*
CC(=O)Nc1ccc(NC(=O)C2CCCN2C(=O)Nc2ccccc2[N+](=O)[O-])cc1 (configuration not stated)	80*	-24	-2	85*	-2	0	2	6	7
COc1cc2c(cc1NC(=O)C(C)N1CCN(S(=O)(=O)c3ccc(C)c(C)c3)CC1)oc1ccccc12 (configuration not stated)	24	-1	-2	4	1	0	.	.	.
Cc1cc2cc(CNC(=S)NC3CCCCC3)ccc2n1C	63*	-7	4	3	34*	5	6	6	.	NadD inh conf=6
Cc1cc(Cl)ccc1Oc1ccccc1C(=O)CC#N	-5	2	-6	0	4	1	.	.	.
N#C/C(=C/c1ccc(-c2ccc([N+](=O)[O-])cc2)o1)C(=O)Nc1nc(-c2cccs2)cs1	87*	-25	5	3	48*	11	1	-3	.	NadD inh conf=6
COc1ccc(CNC(=O)c2cc3c(=O)n4ccccc4nc3n(Cc3cccnc3)c2=N)cc1	3	-22	5	-3	8	15	.	.	.
O=C(O)C1CC=CCC1C(=O)NCc1ccc(Cl)c(Cl)c1 (configuration not stated)	3	6	11	0	-7	-1	.	.	.
COc1ccc(NC(=O)CN2C(=O)COc3ccc(C)cc32)c(OC)c1	4	2	-7	72*	-7	-1	.	.	0
COc1cc(/C=C2\SC(=O)N(Cc3ccc(Cl)cc3)C2=O)cc([N+](=O)[O-])c1O	89*	105*	59*	65*	37*	51*	19	-11	.	DNMT1 interf DR=>99;NadD inh conf=11
COc1cccc(N2CCN(C(=O)c3ccccc3SCC(=O)NCc3ccco3)CC2)c1	-3	0	-1	-2	5	0	.	.	.
O=C(N/N=C/c1ccc(Br)s1)c1ccc([N+](=O)[O-])cc1	79*	-4	-5	69*	-4	80*	-1	-2	-8
CCOC(=O)c1nc2sc(C)c(C)c2c(=O)[nH]1	1	-3	-17	1	-3	0	.	.	.
CSc1ccc(C2C(C#N)=C(N)Oc3c2ccc(=O)c2c(C)oc(C)c32)cc1 (configuration not stated)	74*	22	-7	6	58*	15	4	6	.	NadD inh conf=25
Cc1cc(=O)oc2cc(OCC(=O)Nc3ccc(S(=O)(=O)N(C)C)cc3)ccc12	0	38	-7	0	1	0	.	.	.
COC(=O)C(NC(C)=O)(Nc1ccc(C)cn1)C(F)(F)F (configuration not stated)	-10	-2	-1	-3	5	0	.	.	.
O=C(Nc1ccc(N2CCCC2)cc1)c1ccc([N+](=O)[O-])cc1Cl	74*	-10	1	1	36*	36	1	-2	.	NadD inh conf=-2
FC(F)(F)c1nnc(-c2ccccc2)nc1Sc1ccccc1	5	1	-12	4	17	3	.	.	.
Cc1ncc2c(n1)-c1cc(F)ccc1SC2	-1	-3	-2	-3	-1	0	.	.	.
OC[C@@H]1CN(Cc2ccc3c(c2)OCO3)C[C@H](n2cnc3c(NC4CCCC4)ncnc32)O1	1	-1	.	1	4	0	.	.	.
CCOC(=O)CC(NS(=O)(=O)c1ccc2[nH]cc(C(=O)O)c(=O)c2c1)c1ccc(OCC)c(OC)c1 (configuration not stated)	73*	9	48	74*	1	2	5	-3	25*
Cc1nn(C)cc1/C=C1\SC(=S)NC1=O	0	0	-3	0	1	-1	.	.	.
Cc1ccccc1Nc1nc(=O)c2cc([N+](=O)[O-])ccc2s1	1	-17	-9	-1	-1	-1	.	.	.
CCOc1cc(/C=N/N=C2/NC(=O)C(CC(=O)O)S2)ccc1OS(=O)(=O)c1ccc(C)cc1 (configuration not stated)	-3	2	-3	4	6	0	.	.	.
SMILES	DNMT1 inh	SUMO1 PPI mod	Scp-1 inhibitor	STEP block	NadD block	LMPTP inh	DNMT1 confirm	DNMT1 interf	STEP inh conf	others
CC1CCCN(C(=O)c2cccc(S(=O)(=O)NCc3ccccc3)c2)C1 (configuration not stated)	1	-2	.	-2	-4	-1	.	.	.
N#Cc1c(SCC(=O)Nc2nc3ccc(Br)cc3s2)sc2c(O)cc(=O)[nH]c12	80*	31	54*	22	41*	53*	27	-4	.	DNMT1 interf DR=>99;NadD inh conf=39
Cc1nn2c(COc3ccc(NC(=O)c4ccccc4Cl)cc3)nnc2c2ccccc12	-13	-5	0	3	4	4	.	.	.
Cc1ccc(-n2nc3c(c2NC(=O)c2ccc(Br)o2)CSC3)c(C)c1	53*	8	-8	5	85*	0	14	-5	.	NadD inh conf=62*
CCCCn1c(-c2ccc(Cl)c(Cl)c2)nc2cc3[nH]c(=O)c(C(C)C)nc3cc21	53*	7	5	3	38*	2	-1	-3	.	NadD inh conf=16
COc1ccc(/C=C2\C(=O)NC(=O)c3ccccc32)cc1OC	74*	8	0	7	4	10	-2	1	.
CCNc1nc(NCC)n2c(SCC(=O)Nc3ccccc3)nnc2n1	0	3	-9	-2	2	-1	.	.	.
Cc1nc2sccn2c(=O)c1S(=O)(=O)N1CCN(c2cccc(Cl)c2)CC1	4	-1	0	-1	-5	-2	.	.	.
O=C(O)CSc1cc(C(=O)c2ccccc2O)cn2c(=O)c3c(-c4ccccc4)csc3nc12	59*	17	18	5	38*	16	21	-2	.	NadD inh conf=57*
Cc1nc(NC(=O)c2ccco2)sc1-c1csc(Nc2ccc(Cl)cc2Cl)n1	63*	12	-11	0	53*	3	3	6	.	NadD inh conf=28
